According to ChEMBL document CHEMBL1127345, “Synthesis, binding properties, and 18F labeling of fluorocarazolol, a high-affinity beta-adrenergic receptor antagonist” (J Med Chem, 1994):

How the values were obtained:
Mus musculus [1] = test: The in vivo tissue distribution of mouse kidney with Propranolol administration after 180 min, value was fractional dose per fractional body weight of the organ; format: ADME, organism-based; details: 3 h
Method in brief: (§1)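 Male CF-1 mice (25–30 g), anesthetised with 2 mg sodium pentobarbital ip 30 min before tracer. Where blocked, propranolol iv via tail vein (0.1 mL of […]; […]) about 30 min before tracer. Tracer given by tail vein, 0.1 mL at 1–2 mCi/mL. Mice killed by cervical dislocation at set times, organs weighed and counted. %ID/g × body weight/100 gives unitless uptake. Heart, brain, blood, lung, kidney, liver and bone n=5; average ± SD.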

Mus musculus [2] = test: The in vivo tissue distribution of mouse blood with Propranolol administration after 10 min, value was fractional dose per fractional body weight of the organ; format: ADME, organism-based; method in brief: as §1
Mus musculus [3] = test: The in vivo tissue distribution of mouse bone with Propranolol preadministration in 20 min, value was fractional dose per fractional body weight of the organ; format: ADME, organism-based, Bone element; method in brief: as §1
Mus musculus [4] = test: The in vivo tissue distribution of mouse kidney without Propranolol preadministration in 40 min, value was fractional dose per fractional body weight of the organ
Mus musculus [5] = test: The in vivo tissue distribution of mouse heart with Propranolol administration after 20 min, value was fractional dose per fractional body weight of the organ; format: ADME, organism-based; method in brief: as §1
Mus musculus [6] = test: The in vivo tissue distribution of mouse blood with Propranolol preadministration in 120 min, value was fractional dose per fractional body weight of the organ; format: ADME, organism-based; details: 2 h
Method in brief: (§2)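 Male CF-1 mice (25–30 g) anaesthetised with 2 mg sodium pentobarbital ip; blocked group given 0.1 mL of […] propranolol iv via tail vein (200 μg, 6.6 mg/kg), tracer 30 min later. 0.1 mL of 1–2 mCi/mL [18F]-labelled enantiomer iv via tail vein; killed by cervical dislocation, organs weighed and counted against weighed standards. %ID/g × body weight/100 gives unitless uptake; five mice per point (heart, blood, lung, kidney, liver, bone); mean ± SD.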

Mus musculus [7] = test: The in vivo tissue distribution of mouse heart without Propranolol preadministration in 20 min, value was fractional dose per fractional body weight of the organ
Mus musculus [8] = test: The in vivo tissue distribution of mouse kidney without Propranolol preadministration in 10 min, value was fractional dose per fractional body weight of the organ
Mus musculus [9] = test: The in vivo tissue distribution of mouse bone with Propranolol preadministration in 90 min, value was fractional dose per fractional body weight of the organ; format: ADME, organism-based, Bone element; details: 1.5 h; method in brief: as §2
Mus musculus [10] = test: The in vivo tissue distribution of mouse brain with Propranolol administration after 180 min, value was fractional dose per fractional body weight of the organ; format: ADME, organism-based; details: 3 h
Method in brief: (§3)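 Male CF-1 mice (25–30 g), given 2 mg sodium pentobarbital ip 30 min before tracer. Blocked groups received propranolol iv by tail vein, 0.1 mL of 1 mg/mL. About 30 min later, 0.1 mL of [18F]tracer (1–2 mCi/mL) was injected by tail vein. Mice were killed by cervical dislocation at set times, and organs were weighed and counted. Uptake is %ID/g × body weight/100, average ± SD; n=5 for heart, brain, blood, lung, kidney, liver and bone.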

Mus musculus [11] = test: The in vivo tissue distribution of mouse heart without Propranolol preadministration in 90 min, value was fractional dose per fractional body weight of the organ; details: 1.5 h
Mus musculus [12] = test: The in vivo tissue distribution of mouse blood without Propranolol preadministration in 20 min, value was fractional dose per fractional body weight of the organ
Mus musculus [13] = test: The in vivo tissue distribution of mouse heart with Propranolol administration after 120 min, value was fractional dose per fractional body weight of the organ; format: ADME, organism-based; details: 2 h; method in brief: as §3
Mus musculus [14] = test: The in vivo tissue distribution of mouse lung without Propranolol preadministration in 90 min, value was fractional dose per fractional body weight of the organ; details: 1.5 h
Mus musculus [15] = test: The in vivo tissue distribution of mouse lung with Propranolol administration after 10 min, value was fractional dose per fractional body weight of the organ; format: ADME, organism-based; method in brief: as §3
Mus musculus [16] = test: The in vivo tissue distribution of mouse blood with Propranolol administration after 120 min, value was fractional dose per fractional body weight of the organ; format: ADME, organism-based; details: 2 h; method in brief: as §3
Mus musculus [17] = test: The in vivo tissue distribution of mouse heart with Propranolol administration after 180 min, value was fractional dose per fractional body weight of the organ; format: ADME, organism-based; details: 3 h; method in brief: as §3
Mus musculus [18] = test: The in vivo tissue distribution of mouse lung without Propranolol preadministration in 60 min, value was fractional dose per fractional body weight of the organ; details: 1 h
Mus musculus [19] = test: The in vivo tissue distribution of mouse bone without Propranolol preadministration in 10 min, value was fractional dose per fractional body weight of the organ
Mus musculus [20] = test: The in vivo tissue distribution of mouse lung without Propranolol preadministration in 20 min, value was fractional dose per fractional body weight of the organ
Mus musculus [21] = test: The in vivo tissue distribution of mouse liver without Propranolol preadministration in 20 min, value was fractional dose per fractional body weight of the organ
Mus musculus [22] = test: The in vivo tissue distribution of mouse bone with Propranolol administration after 120 min, value was fractional dose per fractional body weight of the organ; format: ADME, organism-based, Bone element; details: 2 h; method in brief: as §3
Mus musculus [23] = test: The in vivo tissue distribution of mouse brain without Propranolol preadministration in 120 min, value was fractional dose per fractional body weight of the organ; details: 2 h
Mus musculus [24] = test: The in vivo tissue distribution of mouse lung without Propranolol preadministration in 120 min, value was fractional dose per fractional body weight of the organ; details: 2 h
Mus musculus [25] = test: The in vivo tissue distribution of mouse brain with Propranolol administration after 40 min, value was fractional dose per fractional body weight of the organ; format: ADME, organism-based; method in brief: as §1
Mus musculus [26] = test: The in vivo tissue distribution of mouse bone with Propranolol administration after 40 min, value was fractional dose per fractional body weight of the organ; format: ADME, organism-based, Bone element; method in brief: as §1
Mus musculus [27] = test: The in vivo tissue distribution of mouse kidney without Propranolol preadministration in 120 min, value was fractional dose per fractional body weight of the organ; details: 2 h
Mus musculus [28] = test: The in vivo tissue distribution of mouse blood with Propranolol administration after 20 min, value was fractional dose per fractional body weight of the organ; format: ADME, organism-based; method in brief: as §1
Mus musculus [29] = test: The in vivo tissue distribution of mouse heart with Propranolol preadministration in 120 min, value was fractional dose per fractional body weight of the organ; format: ADME, organism-based; details: 2 h; method in brief: as §2
Mus musculus [30] = test: The in vivo tissue distribution of mouse lung with Propranolol administration after 40 min, value was fractional dose per fractional body weight of the organ; format: ADME, organism-based; method in brief: as §2
Mus musculus [31] = test: The in vivo tissue distribution of mouse lung without Propranolol preadministration in 10 min, value was fractional dose per fractional body weight of the organ
Mus musculus [32] = test: The in vivo tissue distribution of mouse kidney with Propranolol administration after 60 min, value was fractional dose per fractional body weight of the organ; format: ADME, organism-based; details: 1 h; method in brief: as §2

## CC(C[18F])NC[C@H](O)COc1cccc2[nH]c3ccccc3c12 (some centres undefined)
Mus musculus [1]
  Dose/organ: 0.35
Mus musculus [2]
  Dose/organ: 0.39
Mus musculus [3]
  Dose/organ: 0.65
Mus musculus [4]
  Dose/organ: 2.01
Mus musculus [5]
  Dose/organ: 0.63
Mus musculus [6]
  Dose/organ: 0.52
Mus musculus [7]
  Dose/organ: 0.91
Mus musculus [8]
  Dose/organ: 4.18
Mus musculus [9]
  Dose/organ: 1.13
Mus musculus [10]
  Dose/organ: 0.09
Mus musculus [11]
  Dose/organ: 0.61
Mus musculus [12]
  Dose/organ: 0.71
Mus musculus [13]
  Dose/organ: 0.15
Mus musculus [14]
  Dose/organ: 5.88
Mus musculus [15]
  Dose/organ: 5
Mus musculus [16]
  Dose/organ: 0.13
Mus musculus [17]
  Dose/organ: 0.15
Mus musculus [18]
  Dose/organ: 5.34
Mus musculus [19]
  Dose/organ: 0.65
Mus musculus [20]
  Dose/organ: 7.46
Mus musculus [21]
  Dose/organ: 2.54
Mus musculus [22]
  Dose/organ: 1.42
Mus musculus [23]
  Dose/organ: 0.64
Mus musculus [24]
  Dose/organ: 4.82
Mus musculus [25]
  Dose/organ: 0.64
Mus musculus [26]
  Dose/organ: 0.64
Mus musculus [27]
  Dose/organ: 0.83
Mus musculus [28]
  Dose/organ: 0.43
Mus musculus [29]
  Dose/organ: 0.45
Mus musculus [30]
  Dose/organ: 1.98
Mus musculus [31]
  Dose/organ: 6.4
Mus musculus [32]
  Dose/organ: 1.28

## CC(C[18F])NC[C@@H](O)COc1cccc2[nH]c3ccccc3c12 (some centres undefined)
Mus musculus [1]
  Dose/organ: 0.33
Mus musculus [2]
  Dose/organ: 0.92
Mus musculus [3]
  Dose/organ: 0.93
Mus musculus [4]
  Dose/organ: 3.3
Mus musculus [5]
  Dose/organ: 0.85
Mus musculus [6]
  Dose/organ: 0.24
Mus musculus [7]
  Dose/organ: 0.81
Mus musculus [8]
  Dose/organ: 4.6
Mus musculus [9]
  Dose/organ: 1
Mus musculus [10]
  Dose/organ: 0.06
Mus musculus [11]
  Dose/organ: 0.46
Mus musculus [12]
  Dose/organ: 0.75
Mus musculus [13]
  Dose/organ: 0.27
Mus musculus [14]
  Dose/organ: 1.55
Mus musculus [15]
  Dose/organ: 5.23
Mus musculus [16]
  Dose/organ: 0.3
Mus musculus [17]
  Dose/organ: 0.1
Mus musculus [18]
  Dose/organ: 2.39
Mus musculus [19]
  Dose/organ: 0.67
Mus musculus [20]
  Dose/organ: 5.1
Mus musculus [21]
  Dose/organ: 4
Mus musculus [22]
  Dose/organ: 1.98
Mus musculus [23]
  Dose/organ: 0.2
Mus musculus [24]
  Dose/organ: 1.29
Mus musculus [25]
  Dose/organ: 0.9
Mus musculus [26]
  Dose/organ: 0.83
Mus musculus [27]
  Dose/organ: 1
Mus musculus [28]
  Dose/organ: 0.57
Mus musculus [29]
  Dose/organ: 0.28
Mus musculus [30]
  Dose/organ: 2
Mus musculus [31]
  Dose/organ: 8.13
Mus musculus [32]
  Dose/organ: 1.67
